Only some compounds are listed: those with a hit (about 4.6% of all), similar ones and a draw of the others.
FAS-TE inh: blocks the thioesterase domain of human fatty acid synthase | P49327 | recombinant FAS-TE, OMFH fluorogenic substrate, fluorescence endpoint | inhibition, % at 15 µM | 0.67% of 360,000 active;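 active = compounds whose normalised, plate-corrected inhibition of enzyme fluorescence in the single-dose primary screen is 50% or more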
Rtt109 HAT inh: inhibitors of Candida albicans Rtt109/Vps75 histone acetyltransferase; Q5AAJ8; inhibition, % at 34.9 µM; purified Rtt109/Vps75, ThioGlo CoA-SH fluorescence, 4 h; 0.16% of 330,000 active;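 active = inhibition of at least 50% in every replicate; inconclusive = best replicate reaches 50% inhibition but some replicates fall short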
HDAC3 inhib: human HDAC3 inhibition | O15379 | recombinant HDAC3, fluorogenic peptide/trypsin coupled, fluorescence | inhibition, % at 8.3 µM | 0.15% of 320,000 active; in the data active = inhibition above about 26%, passing the limit was not always enough; inconclusive = no clear call, values can overlap the other calls
M18AAP inhibitor: blocks P. falciparum M18 aspartyl aminopeptidase; recombinant PfM18AAP, H-Glu-NHMec fluorogenic cleavage; AID 1822; inhibition, % at 7.35 µM; 1.2% of 290,000 active;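 active = inhibition above the campaign mean inhibition over all tested compounds plus 3 SD, cut at about 28% in these data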
ALR inh: human ALR oxidase inhibition via reduced H2O2; P55789; purified ALR, DTT oxidation, H2O2 HRP-luminol luminescence; inhibition, % (no concentration beside the values); 3.8% of 290,000 active;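 active = mean replicate inhibition above about 79%, with every replicate also reaching it, limit read from the data; inconclusive = only one of the two criteria met; inactive = mean below limit and not every replicate reaching it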
UCH37 inh: human UCH37 deubiquitinating enzyme inhibition. purified proteasome/UCH37, Ub-AMC cleavage fluorescence. inhibition, % (no concentration beside the values). 0.33% of 330,000 active. AID 588478;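 active = mean inhibition over replicate wells above about 20%, limit read from the data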
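Material: human UCH37 enzyme supplied as purified proteasome complex. Measure: % inhibition of Ub-AMC cleavage fluorescence. Medium: pH 7.4 Tris-HCl (50 mM) with ovalbumin, ATP-MgCl2, DTT. Times: 30 min preincubation with enzyme, 25 min cleavage at room temperature. Detection: AMC fluorescence intensity at 355/460 nm.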
A number is an active result; i = inactive; ? = inconclusive; nt = no result given; ! = repeats disagree.

SMILES	FAS-TE inh	Rtt109 HAT inh	HDAC3 inhib	M18AAP inhibitor	ALR inh	UCH37 inh
Cc1ccc(S(=O)(=O)NNC(=S)Nc2cccc(F)c2)cc1	i	i	i	i	99	i
COc1cc(C(=O)NNC(=S)NC(=O)c2ccc(Cl)cc2)cc(OC)c1OC	i	i	i	i	96.3	i
O=C(/C(=N\O)n1cncn1)c1ccc(Cl)cc1Cl	i	nt	i	i	i	nt
O=C(C[n+]1ccccc1)NN=Cc1ccc(C(=O)O)cc1	nt	nt	nt	nt	nt	i
CC1=CC(c2ccc(Cl)cc2)n2nc(NS(=O)(=O)c3ccc(C)cc3)nc2N1 (stereo unspecified)	i	i	i	i	96	i
CC(=NNC(=O)c1cccnc1)c1ccc(-c2ccccc2)cc1	nt	nt	nt	nt	nt	i
O=C(CSCc1ccccc1)N1CCN(c2ccccc2)CC1	i	i	i	i	98	i
COc1ccccc1C1C2=C(N=c3sc(=Cc4cccc(OCC(=O)O)c4)c(=O)n31)c1ccccc1CC2 (stereo unspecified)	nt	nt	nt	nt	nt	i
COc1ccc(N2CCN(c3ccc(NC(=O)/C=C\C(=O)O)cc3)CC2)cc1	i	i	i	31.3	83.2	i
Cc1ccc(S(=O)(=O)NN=Cc2cn(C)nc2C)cc1	nt	nt	nt	nt	nt	i
C=CCC(CC(O)COCCC)C(=O)NNC(=S)Nc1ccccc1 (stereo unspecified)	i	i	i	30.0	98.3	i
CCO[C@@H]1OC(C(=O)O)=C[C@H](c2ccccc2)[C@H]1CCCO	i	i	i	nt	i	i
COc1ccc(CNC(=O)CC(C)=NNC(=O)COc2ccccc2)cc1	nt	nt	nt	nt	nt	i
COc1cccc(NC(=O)CSc2nc3c(sc4ccccc43)c(=O)n2CCCN2CCCC2)c1	i	i	i	i	97	i
CSc1ccccc1C(=O)N1CCN(c2cccc(Cl)c2)CC1	i	i	i	i	i	i
O=S(=O)(c1cccc2cccnc12)N1CCN(c2ccc(F)cc2)CC1	i	i	i	i	nt	i
O=C(C1CC1)N1CCN=C1SCc1cccc(F)c1	i	i	i	i	99.0	i
Cc1onc(-c2ccccc2)c1-c1csc(NN=Cc2ccccc2)n1	nt	nt	nt	nt	nt	i
CC(C)(Oc1ccc(Cl)cc1)C(=O)NN=Cc1cn[nH]c1-c1ccccc1	nt	nt	nt	nt	nt	i
O=C(NCc1ccc2c(c1)OCO2)c1ccco1	i	i	i	i	i	i
Cc1ccc(NC2CCCN(C(=O)c3c(C)noc3C)C2)cc1C (stereo unspecified)	i	i	i	i	95	i
CCOC1=C2CN(S(=O)(=O)c3ccc(C)cc3)[C@H](c3ccccc3)C[C@@H]2N(S(C)(=O)=O)[C@H](c2ccccc2)C1	i	nt	nt	nt	nt	nt
Cc1cc(=O)n(-c2ccc(O)cc2)[nH]1	i	i	i	i	98.6	i
CCN(CC(=O)NCc1ccc(F)cc1)C(=O)/C=C/c1ccco1	i	i	i	i	87.5	i
COc1ccc2cc(C=NNC(=O)c3c(Cl)cnn3C)c(Cl)nc2c1	nt	nt	nt	nt	nt	i
SMILES	FAS-TE inh	Rtt109 HAT inh	HDAC3 inhib	M18AAP inhibitor	ALR inh	UCH37 inh
Clc1ccc(CSc2ncn[nH]2)cc1	i	i	i	i	i	i
Cc1cc(C=NO)c(C)n1-c1ccncc1	nt	nt	nt	nt	nt	i
O=C(COc1ccccc1[N+](=O)[O-])NN=Cc1ccc(O)cc1	nt	nt	nt	nt	nt	i
CCOC(=O)/C(C#N)=C\c1ccc(O)c(OC)c1	i	nt	i	i	98.9	i
O=C1CCCC/C1=N\Nc1ccc(OCc2ccccc2)cc1	i	nt	i	i	99.2	nt
COc1cccc(-c2n[nH]c(=S)n2Cc2ccco2)c1OC	i	i	i	i	87	i
O=C(NN1C(=O)/C(=C/c2cc([N+](=O)[O-])ccc2O)SC1=S)c1ccccc1O	nt	nt	i	nt	81	nt
CN1CCN(C(=S)c2ccc([N+](=O)[O-])cc2)CC1	i	i	i	i	i	i
C=CCN1C(=O)C(CC(=O)O)SC1=NN=Cc1ccc(N(CC)CC)cc1 (stereo unspecified)	nt	nt	nt	nt	nt	i
CCn1cc(/C=N\NC(=O)c2ccc(F)cc2)cn1	i	i	i	i	98	nt
O=S(=O)(c1cnccc1N1CCN(N=Cc2ccc(Cl)cc2)CC1)N1CCCCC1	nt	nt	nt	nt	nt	i
CCCS(=O)(=O)N1CCCC(C(=O)NCCN(Cc2ccccc2)C(C)C)C1 (stereo unspecified)	i	i	i	i	nt	i
CCn1c(CSCc2ccc(F)cc2)nnc1SCC(=O)N1CCN(c2ccccc2)CC1	i	i	i	i	97	i
COC(=O)NN=Cc1cc(C)n(-c2ccc(Br)cc2)c1C	nt	nt	nt	nt	nt	i
Cc1ccc(Nc2nnc(SCc3cc(=O)n4cc(C)ccc4n3)s2)cc1	i	i	i	i	98.8	i
O=c1c(O[C@@H]2O[C@H](CO)C(O)C2O)c(-c2ccc(O)c(O)c2)oc2cc(O)cc(O)c12 (stereo partly specified)	i	i	?	nt	99.6	i
Cc1cnc(C(=O)Nc2ccc(C(=O)N3CCCCC3)cc2)cn1	i	i	i	i	100	i
COCCNC(=S)N(CCc1c(C)[nH]c2ccccc12)Cc1cccnc1	i	i	nt	i	97	i
CC(=O)c1ccc(OCC(O)CN2CCN(c3ccc(F)cc3)CC2)cc1 (stereo unspecified)	i	i	i	i	98	i
Fc1ccccc1-n1cc(-c2ccccc2)[nH]c1=S	i	i	i	i	93	nt
COc1cccc(/C=N/NC(=O)CNC(=O)c2ccncc2)c1O	i	i	i	i	91	nt
Cc1ccc(-c2nnc(SCC(=O)N3CCOCC3)nc2-c2ccc(C)cc2)cc1	i	i	i	i	95	i
CCN(CCCNC(=O)C1CCN(S(=O)(=O)N2CCOCC2)CC1)c1cccc(C)c1	i	i	i	i	99	i
CC(=O)NC(=S)Nc1cccc([N+](=O)[O-])c1	i	i	i	i	i	i
Nc1ccc2c(c1)Cc1cc([N+](=O)[O-])ccc1-2	i	nt	i	i	i	29
SMILES	FAS-TE inh	Rtt109 HAT inh	HDAC3 inhib	M18AAP inhibitor	ALR inh	UCH37 inh
Cn1ncc(Br)c1C(=O)NN=Cc1cccc(OC2CSC2)c1	nt	nt	nt	nt	nt	i
Cc1ccc(NC2c3ncccc3C(=O)N2C2CCCCC2)cc1C (stereo unspecified)	i	i	i	i	92	i
CC(=O)ON=C1C(=O)N(Cc2ccc(C)cc2)c2ccccc21	nt	nt	nt	nt	nt	i
CCN(CC)c1ccc(C2C(C(=O)OC)=C(C)NC(C)=C2C(=O)OC)cc1	i	i	i	i	99	i
O=c1c(OC2OC(CO)C(O)C(O)C2OC2OC(CO)C(O)C(O)C2O)c(-c2ccc(O)cc2)oc2cc(O)cc(O)c12 (stereo unspecified)	i	i	i	nt	i	i
Nc1ccccc1NC1=CC(=O)CC(c2ccco2)C1 (stereo unspecified)	i	i	i	i	84	i
COc1ccc(OC)c(/C=N/N(C)c2ccccc2)c1	i	i	i	i	98.9	nt
COc1ccc(NC(=O)CN2CCN(c3nc(-c4cccc(OC)c4)cs3)CC2)cc1	i	i	i	i	98.9	i
N/C(=N\O)c1cn(Cc2ccccc2Cl)c2ccccc12	i	i	i	i	99	nt
Cc1ccc(C=NNC(=O)c2c(-c3ccccc3)noc2C)o1	nt	nt	nt	nt	nt	i

Screening data deposited in PubChem BioAssay by several laboratories.
